Assay results pooled from the literature.
Protocols differ between the studies behind these lines. pEC50, pIC50: −log10 of the molar value.
Cell line: MV4-11
Observed: cell growth or viability

With N[C@@H](CC(=O)N1CCN(C(c2ccc(F)cc2)c2ccc(F)cc2)CC1)C(=O)N1Cc2ccccc2C1 the pIC50 was 5.83 (ATP luminescence; 24 h).
CCNc1ccnc(Nc2cccc(-c3cccnc3)c2)n1 gave a pEC50 of 7.46 (ATP luminescence; 72 h).
The pEC50 of C/C(=N\NC(=O)c1cccc(S(=O)(=O)N2CCN(C)CC2)c1)c1cc(Cl)ccc1O is reported as 6.05 (resazurin; 96 h).
COc1cc(Nc2nccc(-c3cnn4nc(OC)ccc34)n2)cc(C(F)(F)F)c1 gave a pIC50 of 7.32 (ATP luminescence).
With CC(C)Nc1ccnc(Nc2cccc(-c3ccccn3)c2)n1 the pEC50 was 5.32 (ATP luminescence; 72 h).
CC(C)[C@H](N)C(=O)N1CCC[C@H]1B(O)O has a pIC50 of 6.89 (ATP luminescence; 5 days).
With Nc1ncc(-c2cnn(C3CCNCC3)c2)cc1-c1nnc(CC2CC2)o1 the pIC50 was 6.80 (trypan blue; 72 h).
CC(C)Nc1ccnc(Nc2ccc(C(N)=O)cc2)n1 has a pEC50 of 5.60 (ATP luminescence; 72 h).
With N[C@H]1CC[C@H](N[C@@H]2C[C@H]2c2ccccc2)CC1 the pEC50 was 10.00 (resazurin; 96 h).
O=C(NC1CCC1)c1ccc2nc(-c3cccc(NS(=O)(=O)NCCN4CCCCC4)c3)cn2c1 gave a pIC50 of 5.38 (ATP luminescence; 72 h).
Cc1ncsc1-c1ccc(CNC(=O)[C@@H]2C[C@H](O)CN2C(=O)[C@@H](NC(=O)C2(F)CC2)C(C)(C)C)c(OCCc2ccc(CN3CCN(c4cc(-c5ccccc5O)nnc4N)CC3)cc2)c1 has a pIC50 of 5.77 (ATP luminescence; 7 days).
For Cc1cc2c(cc1N1C(=O)c3cccc4c(CCCO)ccc(c34)C1=O)n(C)c(=O)n2C (racemic), the GI50 was 2630 nM (resazurin).
NNCCc1ccccc1 gave a pEC50 of under 5.70 (resazurin; 96 h).
COc1cc2nccc(Oc3ccc(NC(=O)C4(C(=O)Nc5ccc(F)cc5)CC4)cc3)c2cc1OC has a pIC50 of 7.92 (trypan blue; 72 h).
For c1cncc(Nc2nccc(NC3CCCCC3)n2)c1, the pEC50 was under 5.15 (ATP luminescence; 72 h).
O=C(O)c1ccc(CN2CCC(CN[C@@H]3C[C@H]3c3ccccc3)CC2)cc1 has a pEC50 of 7.40 (resazurin; 96 h).
